Rows were chosen to be rich in hits. Some 2.8% of all compounds tested hit in one or more screens of this group.
Rtt109 HAT inh: inhibitors of C. albicans Rtt109/Vps75 HAT, primary screen, biochemical, ThioGlo CoA-SH fluorescence, plate reader; purified Rtt109/Vps75, 4 h; AID 540336, 2011; inhibition, % at 34.9 µM; 0.16% of 330,000 active; Histone acetyltransferase RTT109 (Candida albicans (strain SC5314 / ATCC MYA-2876)), …;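 active = inhibition of at least 50% in every replicate; inconclusive = best replicate reaches 50% inhibition but some replicates fall short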
Target sequence (Q5AAJ8 whole entry, looked up): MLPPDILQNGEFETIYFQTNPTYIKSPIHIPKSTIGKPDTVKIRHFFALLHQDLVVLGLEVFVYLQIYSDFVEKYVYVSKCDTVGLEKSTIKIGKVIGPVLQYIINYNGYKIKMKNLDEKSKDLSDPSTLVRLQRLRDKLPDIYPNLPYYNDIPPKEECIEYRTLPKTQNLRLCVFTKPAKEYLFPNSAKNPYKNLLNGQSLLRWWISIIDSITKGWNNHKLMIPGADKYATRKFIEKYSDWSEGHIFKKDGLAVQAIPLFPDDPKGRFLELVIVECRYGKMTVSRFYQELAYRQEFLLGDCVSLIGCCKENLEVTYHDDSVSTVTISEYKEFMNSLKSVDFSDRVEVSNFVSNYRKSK
NR3A LBD binder: binders of NR3A ligand-binding domain, primary screen, biophysical, differential scanning fluorimetry, uHTS. Tm shift relative to glycine control, % at 25 µM. Glutamate receptor ionotropic, NMDA 3A (GRIN3A) ligand-binding domain. NR3A LBD differential scanning fluorimetry, Tm shift; 0% = protein alone, 100% = glycine-bound protein. 2.5% of 340,000 active;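 active = melting temperature shift of at least 10% of the positive control shift, at one fixed dose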
JMJD2C inh: inhibitors of GASC-1 histone demethylase, primary screen, biochemical, fluorescence, DELFIA europium | Lysine-specific demethylase 4C (Homo sapiens), Q9H3R0 | GST-JMJD2C(1-420) H3K9me3 demethylation | inhibition, % at 2.35 µM | 0.069% of 330,000 active | AID 2099, 2009;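 active = more than half of a compound's replicate wells show inhibition beyond 50%, single wells judged on their own value; inconclusive = some, but no more than half, of replicates pass 50% inhibition; inactive = no replicate passes 50% inhibition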;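 note: signal counts dimethyl H3K9 product captured on neutravidin plate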
T cell HTS: modulators of CD8 T cell-vesicle binding, primary screen, mouse 2C CD8+ T cells, flow cytometry. 0.068% of 330,000 active. 2C CD8+ T cell-vesicle binding; stronger effect = lower value. response (vesicle binding), % at 7 µM. AID 2052, 2009;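 active = response, share of CD8 T cells binding vesicles, and their 90th percentile fluorescence all below set limits, cut at about 80% in these data, passing the limit was not always enough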;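 note: values below 100% mean blocked vesicle binding to the CD8+ T cells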
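Benchmarks: naked versus QL9-loaded vesicles / Assay system: purified 2C TCR transgenic mouse naive CD8+ T cells / Technique: high-throughput flow cytometry with anti-B7-1 and anti-CD8 staining / Timing: Cell–vesicle co-incubation 1.5 h at 37 °C, staining 20 min on ice / Read-out: percent CD8+ FL2 mean versus row control / Probe or stimulus: QL9-loaded Drosophila micro-vesicles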
Large screens that a line does not name were inactive; ! = a repeat was not active.

CC/C(=N\Nc1ccnc2cc(Cl)ccc12)c1ccc(O)cc1	none
Cc1nc2ccc(C(=O)Nc3cccc([N+](=O)[O-])c3)cc2s1	NR3A LBD binder 21
COc1ccc(-c2cc(-c3nnc(COC(=O)c4ccc(O)cc4)o3)c3ccccc3n2)cc1OC	NR3A LBD binder 15.2
Nc1nonc1-n1nnc(C(=O)N/N=C/c2cccnc2)c1CSc1ccccc1	NR3A LBD binder 19
O=C(/C(=N/N=C/c1ccc(O)c(O)c1O)c1ccccc1)c1ccccc1	Rtt109 HAT inh 78, NR3A LBD binder 18
Cc1ccc(N=Nc2c(N)nn3c(N)c(C#N)c(C)nc23)cc1	NR3A LBD binder 26
Cc1ccn2c(CNCC3COCCO3)c(C(=O)N3CCCCCC3)nc2c1 (stereo unspecified)	none
COc1cccc(OC)c1C(=O)Nc1cccc(-c2ccc(N3CCOCC3)nn2)c1	Rtt109 HAT inh 52
Cc1ccc(-c2nnn(CC(=O)N(Cc3ccccc3)C(C(=O)NC(C)(C)C)c3ccncc3)n2)o1 (stereo unspecified)	NR3A LBD binder 14
CCn1c(SCC(=O)Nc2ccc3c(c2)c2ccccc2n3CC)nnc1-c1ccco1	Rtt109 HAT inh 66
Cc1cc(SCC(=O)c2ccc(O)c(O)c2)nc2ccccc12	NR3A LBD binder 12
Cc1ccc(-c2nc(N=Nc3ccc(O)cc3)n[nH]2)cc1	none
Cc1cc(C)c2nc(N(CCCN(C)C)C(=O)c3ccc4c(c3)CCCC4)sc2c1	JMJD2C inh inconclusive (no result: Rtt109 HAT inh)
CCCn1c(SCC(=O)N(C2CCCCC2)C2CCS(=O)(=O)C2)n[nH]c1=O (stereo unspecified)	none
Nc1nonc1C(=O)N/N=C/c1ccc(-c2cccc([N+](=O)[O-])c2)o1	none
COc1cc2c(cc1OC)C(C)N(C(=O)Cc1ccc(C(F)(F)F)cc1)CC2 (stereo unspecified)	none
CC(C)(C)NC(=O)NC(=O)COC(=O)C1CCN(S(=O)(=O)c2cccs2)CC1	none (no result: JMJD2C inh)
O=C(N/N=C/c1ccc2c(c1)OCO2)c1ccc2c(c1)OCCO2	none
CC(=O)c1ccc(S(=O)(=O)NCCC(=O)NC2CCN(Cc3ccccc3)CC2)cc1	none
OCCNCc1cc(Br)ccc1OCc1ccc(F)cc1	none
CCOC(=O)[C@@H]1[C@H]2COc3cc(OC)ccc3[C@H]2N2C(=O)N(c3ccc(OC)cc3)C(=O)[C@]12C	none
COc1ccc(C(=O)c2sc3nc(-c4ccccc4)ccc3c2N)cc1	NR3A LBD binder 17.6
CCOC(=O)c1nc(Nc2cc(Cl)ccc2OC)c2ccccc2n1	NR3A LBD binder 10.0 (no result: Rtt109 HAT inh)
CC(=O)N1CCOc2ccc(S(=O)(=O)NCC3CCC(C(=O)Nc4ccc(C)cn4)CC3)cc21 (stereo unspecified)	none
COc1ccc(OC)c(NC(=O)c2ccc(OCC(=O)N3CCOCC3)c(OC)c2)c1	NR3A LBD binder 22.2
Cc1ccc2nc(NC(=O)c3ccc4ncsc4c3)sc2c1	NR3A LBD binder 18
O=c1[nH]c(=S)[nH]cc1Oc1ccc(Br)cc1Br	none (no result: JMJD2C inh, T cell HTS)
CC(=O)NC12CC3CC(C1)CC(C(=O)Nc1nc4ccc(F)cc4s1)(C3)C2	none
CN1CCN(S(=O)(=O)c2ccc(Cl)cc2)CC1	NR3A LBD binder 14!
CC(C)CC1NC(=O)N(CC(=O)Nc2ccc(OC(F)F)cc2)C1=O (stereo unspecified)	NR3A LBD binder 27 (no result: JMJD2C inh, T cell HTS)
CC(=O)C12CCCCC1CC1[C@@H]3CC(C)C4=CC(=O)CC[C@]4(C)C3CC[C@@]12C (stereo partly specified)	NR3A LBD binder 22 (no result: T cell HTS)
C/C(=N\NC(=O)CSCc1ccc([N+](=O)[O-])cc1)c1cccc(Br)c1	none
O=C(Nc1ccc(Cl)c([N+](=O)[O-])c1)C(Sc1ccccc1)c1ccccc1 (stereo unspecified)	NR3A LBD binder 28
CCc1nc(Nc2cccc(O)c2)c2oc3ccccc3c2n1	NR3A LBD binder 21
CN(Cc1ccccc1)C(=O)c1ccc(NC(=O)Cc2ccc(NC(=O)C3CCN(C(=O)C4CCCC4)CC3)cc2)cc1	none (no result: JMJD2C inh, T cell HTS)
Nc1nccnc1C(=O)OCC(=O)NNC(=O)c1ccccc1	none
COCCNC(=S)N(CCc1c(C)[nH]c2ccc(C)cc12)Cc1ccco1	none
CC(=O)Nc1nc2cc([N+](=O)[O-])ccc2s1	none
O=C(C1CCOCC1)N1CCCC(N2CCN(c3cccc(C(F)(F)F)c3)CC2)C1 (stereo unspecified)	Rtt109 HAT inh 51.5

From PubChem
